ChEMBL document CHEMBL4725466, “Discovery and SAR of Novel Disubstituted Quinazolines as Dual PI3Kalpha/mTOR Inhibitors Targeting Breast Cancer” (ACS Med Chem Lett, 2020)
Converted amounts (≈) assume the structure as drawn. The source made the active and inactive calls. The rule behind the calls is not given here.

Legend:
[1] = system: MCF7; test: Antiproliferative activity against human MCF7 cells assessed as reduction in cell viability after 48 hrs by celltiter-glo 3D luminescent assay; format: functional, cell-based; settings: MCF7, 48 h
Method in brief: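 MCF7 cells grown in 3D culture, viability read by CellTiter-Glo 3D luminescence; dose–response curves run up to 15 μM to derive IC50.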

[2] = biological target: PI3-kinase p110-alpha/p85-alpha (Homo sapiens, UniProt P42336); test: Inhibition of human PI3K p110alpha/p85alpha using PIP2 as substrate incubated for 10 mins followed by ATP addition and measured after 30 mins in presence of 10 uM ATP by HTRF assay; format: protein-complex assay
[3] = Half life in CD1 mouse liver microsomes at 1 uM incubated for 60 mins under shaking condition by LC-MS/MS analysis; format: ADME, Microsome
Method in brief: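 Metabolic stability in mouse liver microsomes with test compound at 1 μM; result expressed as t1/2 (min).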

[4] = biological target: T1, PI3-kinase p110-alpha/p85-alpha (Homo sapiens) (UniProt P27986+P42336); test: Inhibition of human PI3K p110alpha/p85alpha at 10 uM using PIP2 as substrate incubated for 10 mins followed by ATP addition and measured after 30 mins in presence of 10 uM ATP by HTRF assay; format: protein-complex assay
[5] = biological target: T2, Serine/threonine-protein kinase mTOR (Homo sapiens, UniProt P42345); test: Inhibition of human mTOR at 10 uM using 4EBP1 as substrate after 120 mins by [gamma-33P]-ATP assay
Method in brief: (§1)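 Single-point kinase screen by HotSpot radioisotope filter binding assay; compound at 10 μM with 10 μM ATP, reported as percent inhibition of PI3Kα and mTOR.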

[6] = Cytotoxicity against human primary fibroblasts assessed as cell viability at 10 uM after 48 hrs by celltiter-glo 2D luminescent assay relative to control; format: cell-based, Fibroblast; settings: read-out: Activity
Method in brief: (§2)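 2D CellTiter-Glo luminescent viability screen, single 10 μM compound concentration, in MDA-MB-468, MDA-MB-231 and MCF7 breast cancer cells and in normal human dermal fibroblasts; output reported as percent of viable cells.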

[7] = system: MDA-MB-468; test: Antiproliferative activity against human MDA-MB-468 cells assessed as cell viability at 10 uM after 48 hrs by celltiter-glo 2D luminescent assay relative to control; format: functional; settings: read-out: Activity; method in brief: as §2
[8] = Kinetic aqueous solubility of compound in 2% DMSO/Phosphate buffer saline incubated for 90 mins under shaking condition by; format: physicochemical; settings: 2% DMSO/phosphate buffered saline, read-out: Kinetic_solubility
Method in brief: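 Maximum kinetic aqueous solubility measured in 2% DMSO/phosphate-buffered saline, pH 7.4.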

[9] = system: MCF7; test: Antiproliferative activity against human MCF7 cells assessed as cell viability at 10 uM after 48 hrs by celltiter-glo 2D luminescent assay relative to control; format: functional; settings: read-out: Activity; method in brief: as §2
[10] = system: MDA-MB-231; test: Antiproliferative activity against human MDA-MB-231 cells assessed as cell viability at 10 uM after 48 hrs by celltiter-glo 2D luminescent assay relative to control; format: functional; settings: read-out: Activity; method in brief: as §2
[11] = biological target: T2, Serine/threonine-protein kinase mTOR; test: Inhibition of mTOR in human MCF7 cells assessed as reduction in phosphorylated 4EBP level after 4 hrs by Western blot analysis; format: cell-based; settings: dose nM 62.5-125, time 4.0 hrs
Method in brief: (§3)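 MCF7 cells treated for 4 h at 62.5 and 125 nM; lysates probed by Western blot for phospho-AKT(473), phospho-4EBP and phospho-P70S6.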

[12] = biological target: T2, Serine/threonine-protein kinase mTOR; test: Inhibition of mTOR in human MCF7 cells assessed as reduction in phosphorylated P70S6K level after 4 hrs by Western blot analysis; format: cell-based; settings: dose nM 62.5-125, time 4.0 hrs; method in brief: as §3
[13] = system: MCF7; test: Inhibition of PI3K in human MCF7 cells assessed as reduction in AKT phosphorylation at 473 residue after 4 hrs by Western blot analysis; format: cell-based; settings: dose nM 62.5-125, time 4.0 hrs; method in brief: as §3
[14] = biological target: T1, PI3-kinase p110-alpha/p85-alpha (Homo sapiens); test: Inhibition of human PI3K p110alpha/p85alpha at 10 uM using PIP2 as substrate incubated for 10 mins followed by ATP addition and measured after 30 mins in presence of 10 uM ATP by HTRF assay relative to control; format: protein-complex assay
[15] = biological target: T2, Serine/threonine-protein kinase mTOR; test: Inhibition of human mTOR at 10 uM using 4EBP1 as substrate after 120 mins by [gamma-33P]-ATP assay relative to control; method in brief: as §1

Sequence of PI3-kinase p110-alpha/p85-alpha (P27986 whole entry): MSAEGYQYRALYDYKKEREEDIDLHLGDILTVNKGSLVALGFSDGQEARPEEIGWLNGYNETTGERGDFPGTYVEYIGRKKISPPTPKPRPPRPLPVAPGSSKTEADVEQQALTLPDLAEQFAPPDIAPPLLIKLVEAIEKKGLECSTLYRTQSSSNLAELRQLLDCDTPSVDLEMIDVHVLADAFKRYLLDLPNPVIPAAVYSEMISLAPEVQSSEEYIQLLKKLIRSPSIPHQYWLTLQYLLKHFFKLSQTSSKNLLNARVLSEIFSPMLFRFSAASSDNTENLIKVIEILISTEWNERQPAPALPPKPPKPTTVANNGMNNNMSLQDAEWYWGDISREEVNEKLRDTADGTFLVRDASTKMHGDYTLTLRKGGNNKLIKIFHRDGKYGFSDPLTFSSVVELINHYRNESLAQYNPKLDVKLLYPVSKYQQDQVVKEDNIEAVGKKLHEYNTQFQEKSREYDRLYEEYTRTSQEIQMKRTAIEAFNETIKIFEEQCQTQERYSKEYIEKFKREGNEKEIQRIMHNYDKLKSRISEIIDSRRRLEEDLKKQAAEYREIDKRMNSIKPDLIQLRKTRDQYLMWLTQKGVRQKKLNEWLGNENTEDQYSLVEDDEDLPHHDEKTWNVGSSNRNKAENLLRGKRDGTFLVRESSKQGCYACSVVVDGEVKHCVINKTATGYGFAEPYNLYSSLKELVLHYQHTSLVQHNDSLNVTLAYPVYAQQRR
Sequence of PI3-kinase p110-alpha/p85-alpha (P42336 whole entry): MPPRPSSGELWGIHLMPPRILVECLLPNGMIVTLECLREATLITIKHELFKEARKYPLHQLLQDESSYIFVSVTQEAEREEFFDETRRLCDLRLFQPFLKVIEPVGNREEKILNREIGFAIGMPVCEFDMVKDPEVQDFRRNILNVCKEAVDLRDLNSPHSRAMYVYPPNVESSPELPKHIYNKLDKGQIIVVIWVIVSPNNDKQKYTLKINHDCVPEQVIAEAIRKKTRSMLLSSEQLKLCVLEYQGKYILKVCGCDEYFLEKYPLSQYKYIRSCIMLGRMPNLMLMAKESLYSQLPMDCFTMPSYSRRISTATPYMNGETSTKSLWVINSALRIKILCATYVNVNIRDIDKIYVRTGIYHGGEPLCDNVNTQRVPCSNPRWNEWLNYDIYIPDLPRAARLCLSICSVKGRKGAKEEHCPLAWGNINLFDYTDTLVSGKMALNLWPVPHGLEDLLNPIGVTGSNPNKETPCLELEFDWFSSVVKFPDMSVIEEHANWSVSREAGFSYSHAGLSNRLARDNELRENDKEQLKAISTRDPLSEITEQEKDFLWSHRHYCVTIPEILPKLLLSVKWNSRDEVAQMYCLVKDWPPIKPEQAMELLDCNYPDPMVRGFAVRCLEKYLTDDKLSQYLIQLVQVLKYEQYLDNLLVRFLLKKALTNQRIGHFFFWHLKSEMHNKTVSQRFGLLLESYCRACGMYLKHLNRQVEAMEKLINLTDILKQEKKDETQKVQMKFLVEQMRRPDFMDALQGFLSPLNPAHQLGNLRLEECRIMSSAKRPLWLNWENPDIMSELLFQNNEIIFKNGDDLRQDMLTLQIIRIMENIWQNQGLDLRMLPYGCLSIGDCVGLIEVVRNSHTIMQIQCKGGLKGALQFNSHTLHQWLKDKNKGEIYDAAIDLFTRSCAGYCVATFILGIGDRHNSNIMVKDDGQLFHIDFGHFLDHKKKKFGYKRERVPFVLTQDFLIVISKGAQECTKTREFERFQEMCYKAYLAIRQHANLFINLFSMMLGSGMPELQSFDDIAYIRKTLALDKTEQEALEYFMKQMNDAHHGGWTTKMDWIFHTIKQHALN

| Compound | IC50 [1] [nM] | IC50 [2] [nM] | half-life at 1 µM [3] [h] | inhibition [4] | inhibition [5] | viability at 48 h, 10 µM [6] [%] | viability at 10 µM [7] [%] | solubility kinetic at 1.5 h [8] [µM] | viability at 10 µM [9] [%] | viability at 10 µM [10] [%] | inhibition [11] | inhibition [12] | inhibition [13] | inhibition [14] [%] | inhibition [15] [%] |
| --- | --- | --- | --- | --- | --- | --- | --- | --- | --- | --- | --- | --- | --- | --- | --- |
| O=C(Nc1ccc(-c2nc(N3CCOCC3)c3ccccc3n2)cc1)Nc1ccc(S(=O)(=O)Nc2nccs2)cc1 | 1800 | 26.1 | > 1 | Active | Active | 95 | 59 | 3.1 (≈ 1.82 µg/mL) | 40 | 140 |  |  |  |  |  |
| CNC(=O)c1ccc(NC(=O)Nc2ccc(-c3nc(N4CCOCC4)c4ccccc4n3)cc2)cc1 | 300 | 2.5 | > 1 | Active | Active | 80 | 54 | < 2 | 12 | 66 |  |  |  |  |  |
| NS(=O)(=O)c1ccc(NC(=O)Nc2ccc(-c3nc(N4CCOCC4)c4ccccc4n3)cc2)cc1 | 200 | 3.4 | > 1 | Active | Active | 84 | 33 | < 2 | 8 | 114 |  |  |  |  |  |
| CC(=O)Nc1ccc(NC(=O)Nc2ccc(-c3nc(N4CCOCC4)c4ccccc4n3)cc2)cc1 | 200 | 0.7 | > 1 | Active | Active | 71 | 50 | < 2 | 29 | 69 | Dose-dependent effect | Dose-dependent effect | Dose-dependent effect |  |  |
| O=C(Nc1ccc(-c2nc(N3CCOCC3)c3ccccc3n2)cc1)Nc1ccc(S(=O)(=O)Nc2ncccn2)cc1 |  |  | > 1 | Active | Active |  |  | 13.6 (≈ 7.92 µg/mL) |  |  |  |  |  | 83 |  |
| O=C(Nc1ccc(CCO)cc1)Nc1ccc(-c2nc(N3CCOCC3)c3ccccc3n2)cc1 | 300 | 1.41 | 0.637 | Active | Active | 63 | 74 | 5.9 (≈ 2.77 µg/mL) | 7 | 192 |  |  |  |  |  |
| O=C(Nc1ccc(-c2nc(N3CCOCC3)c3ccccc3n2)cc1)Nc1ccc(S(=O)(=O)Nc2ccccc2)cc1 |  |  | 0.392 | Active | Active |  |  | < 2 |  |  |  |  |  | 63 | 75 |
| O=C(Nc1ccc(CO)cc1)Nc1ccc(-c2nc(N3CCOCC3)c3ccccc3n2)cc1 | 200 | 2.4 | > 1 | Active | Active | 86 | 60 | 14.3 (≈ 6.51 µg/mL) | 7 | 208 |  |  |  |  |  |
| O=C(Nc1ccc(-c2nc(N3CCOCC3)c3ccccc3n2)cc1)Nc1ccc(S(=O)(=O)Nc2ccc(F)cc2)cc1 |  |  | > 1 | Active | Active |  |  | < 2 |  |  |  |  |  | 54 | 60 |
| N=C(N)NS(=O)(=O)c1ccc(NC(=O)Nc2ccc(-c3nc(N4CCOCC4)c4ccccc4n3)cc2)cc1 | 300 | 18.5 | > 1 | Active | Active | 92 | 51 | 6.1 (≈ 3.33 µg/mL) | 30 | 152 |  |  |  |  |  |
| O=C(Nc1ccccc1)Nc1ccc(-c2nc(N3CCOCC3)c3ccccc3n2)cc1 | 1200 | 12 | > 1 | Active | Active | 99 | 80 | 8.1 (≈ 3.45 µg/mL) | 35 | 140 |  |  |  |  |  |
| O=C(NCCO)Nc1ccc(-c2nc(N3CCOCC3)c3ccccc3n2)cc1 | 700 | 185 | 0.885 | Active | Active | 95 | 65 | 200 (≈ 78.7 µg/mL) | 31 | 146 |  |  |  |  |  |
| CCOC(=O)c1ccc(NC(=O)Nc2ccc(-c3nc(N4CCOCC4)c4ccccc4n3)cc2)cc1 |  |  | 0.508 | Active | Active |  |  | < 2 |  |  |  |  |  | 73 | 81 |
| CCC(=O)c1ccc(NC(=O)Nc2ccc(-c3nc(N4CCOCC4)c4ccccc4n3)cc2)cc1 |  |  | > 1 | Active | Active |  |  | 4 (≈ 1.93 µg/mL) |  |  |  |  |  | 77 | 73 |
| O=C(Nc1ccc(-c2nc(N3CCOCC3)c3ccccc3n2)cc1)Nc1ccc(S(=O)(=O)Nc2ccc(F)cc2F)cc1 |  |  | > 1 | Active | Active |  |  | 4.3 (≈ 2.65 µg/mL) |  |  |  |  |  | 56 | 70 |
| O=C(Nc1ccc(-c2nc(N3CCOCC3)c3ccccc3n2)cc1)Nc1ccc(S(=O)(=O)Nc2ccccn2)cc1 |  |  | 0.63 | Active | Active |  |  | < 2 |  |  |  |  |  | 84 |  |
| O=C(Nc1ccc(-c2nc(N3CCOCC3)c3ccccc3n2)cc1)Nc1cccc(CO)c1 | 300 | 7.2 | > 1 | Active | Active | 94 | 47 | 8.2 (≈ 3.74 µg/mL) | 13 | 138 |  |  |  |  |  |
